Laboratory results as given in ChEMBL document CHEMBL5705885, “CYT387, a selective JAK1/JAK2 inhibitor: in vitro assessment of kinase selectivity and preclinical studies using cell lines and primary cells from polycythemia vera patients” (Leukemia, 2009).

Tests used:
[1] = target: Dual specificity tyrosine-phosphorylation-regulated kinase 3 (Homo sapiens, UniProt O43781); experiment: Inhibition of DYRK3 (unknown origin)
[2] = target: T1, Serine/threonine-protein kinase PLK3 (Homo sapiens, UniProt Q9H4B4); experiment: Inhibition of PLK3 (unknown origin)
Ephrin type-B receptor 1 = Ephrin type-B receptor 1 (Homo sapiens, UniProt P54762); experiment: Inhibition of EPHB1 (unknown origin)
[3] = target: Proto-oncogene tyrosine-protein kinase ROS (Homo sapiens, UniProt P08922); experiment: Inhibition of ROS1 (unknown origin)
[4] = target: Protein kinase C alpha type (Homo sapiens, UniProt P17252); experiment: Inhibition of PRKCA (unknown origin)
BaF3 = experiment: Antiproliferative activity against mouse BaF3 cells harboring JAK2V617F mutant measured after 72 hrs by Alamar blue staining based analysis; assay type: functional, cell-based; conditions: BaF3, 72 h
Outline: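 Ba/F3 murine cells expressing JAK2V617F or MPLW515L. Compound stocks in DMSO were diluted into culture medium. After 72 h at 37 °C in 5% CO2, proliferation was quantified with the Alamar Blue assay.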

[5] = target: Protein kinase C gamma type (Homo sapiens, UniProt P05129); conditions: dose 100.0 nM
[6] = target: T1, Serine/threonine-protein kinase PLK3; conditions: dose 100.0 nM
[7] = target: PAS domain-containing serine/threonine-protein kinase (Homo sapiens, UniProt Q96RG2); experiment: Inhibition of PASK (unknown origin)
[8] = target: Tyrosine-protein kinase SYK (Homo sapiens, UniProt P43405); experiment: Inhibition of SYK (unknown origin)
[9] = target: Dual specificity protein kinase CLK2 (Homo sapiens, UniProt P49760); experiment: Inhibition of CLK2 (unknown origin)
[10] = target: MAP kinase-activated protein kinase 5 (Homo sapiens, UniProt Q8IW41); experiment: Inhibition of MAPKAPK5 (unknown origin)
Ephrin type-A receptor 2 = Ephrin type-A receptor 2 (Homo sapiens, UniProt P29317); experiment: Inhibition of EPHA2 (unknown origin)
[11] = target: Serine/threonine-protein kinase MARK1 (Homo sapiens, UniProt Q9P0L2); conditions: dose 100.0 nM
[12] = target: Serine/threonine-protein kinase Nek9 (Homo sapiens) (UniProt Q8TD19); conditions: dose 100.0 nM
[13] = target: Macrophage colony-stimulating factor 1 receptor (Homo sapiens, UniProt P07333); conditions: dose 100.0 nM
Aurora kinase B [14] = target: T2, Aurora kinase B (Homo sapiens, UniProt Q96GD4); conditions: dose 100.0 nM
[15] = target: Signal transducer and activator of transcription 3 (Homo sapiens) (UniProt P40763); experiment: Inhibition of STAT3 phosphorylation in human HEL cells by Western blot analysis; assay type: cell-based; conditions: dose 0.1-5 µM
[16] = target: Activin receptor type-1B (Homo sapiens) (UniProt P36896); conditions: dose 100.0 nM
[17] = target: Homeodomain-interacting protein kinase 4 (Homo sapiens) (UniProt Q8NE63); conditions: dose 100.0 nM
Activin receptor type-1B = Activin receptor type-1B (Homo sapiens, UniProt P36896); experiment: Inhibition of ACVR1B (unknown origin)
[18] = target: Vascular endothelial growth factor receptor 2 (Homo sapiens, UniProt P35968); experiment: Inhibition of KDR (unknown origin)
[19] = target: Mitogen-activated protein kinase 14 (Homo sapiens, UniProt Q16539); experiment: Inhibition of MAPK14 (unknown origin)
[20] = target: Tyrosine-protein kinase Yes (Homo sapiens, UniProt P07947); experiment: Inhibition of YES1 (unknown origin)
[21] = target: Serine/threonine-protein kinase D3 (Homo sapiens) (UniProt O94806); conditions: dose 100.0 nM
[22] = target: Vascular endothelial growth factor receptor 1 (Homo sapiens, UniProt P17948); experiment: Inhibition of FLT1 (unknown origin)
[23] = target: G protein-coupled receptor kinase 3 (Homo sapiens, UniProt P35626); experiment: Inhibition of ADRBK2 (unknown origin)
[24] = target: MAP kinase-activated protein kinase 2 (Homo sapiens, UniProt P49137); experiment: Inhibition of MAPKAPK2 (unknown origin)
[25] = target: Mitogen-activated protein kinase kinase kinase 9 (Homo sapiens, UniProt P80192); experiment: Inhibition of MAP3K9 (unknown origin)
[26] = target: Tyrosine-protein kinase ABL1 (Homo sapiens) (UniProt P00519); conditions: dose 100.0 nM
[27] = target: Cyclin-dependent kinase 1/cyclin B1 (Homo sapiens, UniProt P06493); experiment: Inhibition of CDK1/cyclin B (unknown origin); assay type: protein-complex assay
[28] = target: Tyrosine-protein kinase FRK (Homo sapiens, UniProt P42685); experiment: Inhibition of FRK (unknown origin)
[29] = target: G protein-coupled receptor kinase 4 (Homo sapiens, UniProt P32298); conditions: dose 100.0 nM
[30] = target: Ribosomal protein S6 kinase alpha-5 (Homo sapiens, UniProt O75582); experiment: Inhibition of RPS6KA5 (unknown origin)
[31] = target: Serine/threonine-protein kinase Nek2 (Homo sapiens, UniProt P51955); experiment: Inhibition of NEK2 (unknown origin)
[32] = target: Serine/threonine-protein kinase D2 (Homo sapiens, UniProt Q9BZL6); experiment: Inhibition of PRKD2 (unknown origin)
[33] = target: Mitogen-activated protein kinase 9 (Homo sapiens) (UniProt P45984); conditions: dose 100.0 nM
Aurora kinase B [34] = target: T2, Aurora kinase B; experiment: Inhibition of AURKB (unknown origin)
[35] = target: High affinity nerve growth factor receptor (Homo sapiens, UniProt P04629); conditions: dose 100.0 nM
[36] = target: Serine/threonine-protein kinase B-raf (Homo sapiens, UniProt P15056); conditions: dose 100.0 nM
[37] = target: Fibroblast growth factor receptor 1 (Homo sapiens, UniProt P11362); experiment: Inhibition of FGFR1 (unknown origin)
[38] = target: Tyrosine-protein kinase Srms (Homo sapiens, UniProt Q9H3Y6); experiment: Inhibition of SRMS (unknown origin)
[39] = target: AMP-activated protein kinase (AMPK) alpha-1/beta-1/gamma-1 (Homo sapiens, UniProt P54619+Q13131+Q9Y478); experiment: Inhibition of AMPK alpha1/beta1/gamma1 (unknown origin); assay type: protein-complex assay

T2 sequence (Q96GD4 whole entry): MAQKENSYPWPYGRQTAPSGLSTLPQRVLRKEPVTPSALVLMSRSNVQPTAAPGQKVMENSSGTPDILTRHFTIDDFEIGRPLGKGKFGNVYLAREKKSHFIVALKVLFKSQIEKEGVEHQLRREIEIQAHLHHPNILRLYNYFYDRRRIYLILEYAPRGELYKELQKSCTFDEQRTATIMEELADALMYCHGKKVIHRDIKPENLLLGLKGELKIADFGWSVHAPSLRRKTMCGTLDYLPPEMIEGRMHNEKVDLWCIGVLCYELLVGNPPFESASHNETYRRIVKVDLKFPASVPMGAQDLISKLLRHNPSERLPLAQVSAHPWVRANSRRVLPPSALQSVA
Chain of G protein-coupled receptor kinase 4 (P32298 whole entry, looked up): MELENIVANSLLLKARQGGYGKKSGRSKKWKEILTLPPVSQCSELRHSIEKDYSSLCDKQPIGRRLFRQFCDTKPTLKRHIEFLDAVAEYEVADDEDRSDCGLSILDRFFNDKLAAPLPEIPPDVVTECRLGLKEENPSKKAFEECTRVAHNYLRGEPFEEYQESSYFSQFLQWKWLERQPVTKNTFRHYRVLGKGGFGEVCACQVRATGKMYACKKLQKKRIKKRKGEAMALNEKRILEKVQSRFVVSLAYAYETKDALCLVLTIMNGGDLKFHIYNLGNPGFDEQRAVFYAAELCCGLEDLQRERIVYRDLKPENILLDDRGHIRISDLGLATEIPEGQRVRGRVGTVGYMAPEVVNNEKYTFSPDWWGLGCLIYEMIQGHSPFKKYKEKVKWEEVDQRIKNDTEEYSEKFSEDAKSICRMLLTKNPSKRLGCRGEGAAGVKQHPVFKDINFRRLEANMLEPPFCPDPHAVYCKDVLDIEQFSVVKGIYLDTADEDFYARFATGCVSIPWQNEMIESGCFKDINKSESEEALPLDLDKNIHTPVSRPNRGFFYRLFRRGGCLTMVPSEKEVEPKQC
Chain of Activin receptor type-1B (P36896 whole entry): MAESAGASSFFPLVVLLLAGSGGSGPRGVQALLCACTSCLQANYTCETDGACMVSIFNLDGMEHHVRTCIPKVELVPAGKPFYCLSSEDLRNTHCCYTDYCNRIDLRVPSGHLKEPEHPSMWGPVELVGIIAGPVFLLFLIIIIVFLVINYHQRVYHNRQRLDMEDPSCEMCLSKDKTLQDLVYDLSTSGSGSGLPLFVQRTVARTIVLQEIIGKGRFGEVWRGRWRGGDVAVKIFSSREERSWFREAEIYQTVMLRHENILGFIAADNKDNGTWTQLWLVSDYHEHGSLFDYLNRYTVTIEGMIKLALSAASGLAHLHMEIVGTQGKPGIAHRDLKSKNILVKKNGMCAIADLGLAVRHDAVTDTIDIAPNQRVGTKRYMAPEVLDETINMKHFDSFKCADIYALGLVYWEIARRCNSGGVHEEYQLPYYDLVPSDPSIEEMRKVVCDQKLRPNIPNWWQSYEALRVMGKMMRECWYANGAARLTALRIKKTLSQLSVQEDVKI
Chain of Activin receptor type-1B (Homo sapiens) (P36896 whole entry): as above
Chain of Ephrin type-B receptor 1 (P54762 whole entry): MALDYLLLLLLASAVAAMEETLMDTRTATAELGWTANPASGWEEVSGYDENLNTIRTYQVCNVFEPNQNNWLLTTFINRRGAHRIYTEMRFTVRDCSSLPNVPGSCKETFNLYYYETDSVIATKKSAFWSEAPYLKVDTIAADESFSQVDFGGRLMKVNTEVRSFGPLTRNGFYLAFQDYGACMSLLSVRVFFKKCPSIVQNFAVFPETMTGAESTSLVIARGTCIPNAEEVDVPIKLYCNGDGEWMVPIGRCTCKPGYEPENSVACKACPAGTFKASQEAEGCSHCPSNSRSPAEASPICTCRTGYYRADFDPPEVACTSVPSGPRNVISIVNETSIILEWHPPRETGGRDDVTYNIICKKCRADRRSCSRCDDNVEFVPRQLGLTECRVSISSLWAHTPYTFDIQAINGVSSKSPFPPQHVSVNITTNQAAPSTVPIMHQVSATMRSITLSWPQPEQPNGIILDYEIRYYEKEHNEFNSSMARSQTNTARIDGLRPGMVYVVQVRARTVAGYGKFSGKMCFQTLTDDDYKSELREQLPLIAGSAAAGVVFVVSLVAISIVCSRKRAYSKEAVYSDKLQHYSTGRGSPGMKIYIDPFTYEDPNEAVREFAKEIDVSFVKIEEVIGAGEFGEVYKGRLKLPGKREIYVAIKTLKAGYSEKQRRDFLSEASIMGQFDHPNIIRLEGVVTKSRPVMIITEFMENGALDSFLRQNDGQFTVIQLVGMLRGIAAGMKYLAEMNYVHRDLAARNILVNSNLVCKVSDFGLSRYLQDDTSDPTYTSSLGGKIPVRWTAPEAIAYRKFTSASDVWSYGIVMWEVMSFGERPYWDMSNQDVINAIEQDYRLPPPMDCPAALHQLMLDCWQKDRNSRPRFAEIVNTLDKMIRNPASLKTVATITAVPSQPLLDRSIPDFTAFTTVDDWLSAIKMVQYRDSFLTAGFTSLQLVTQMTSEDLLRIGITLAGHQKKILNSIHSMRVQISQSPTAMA
Chain of Mitogen-activated protein kinase 9 (Homo sapiens) (P45984 whole entry, looked up): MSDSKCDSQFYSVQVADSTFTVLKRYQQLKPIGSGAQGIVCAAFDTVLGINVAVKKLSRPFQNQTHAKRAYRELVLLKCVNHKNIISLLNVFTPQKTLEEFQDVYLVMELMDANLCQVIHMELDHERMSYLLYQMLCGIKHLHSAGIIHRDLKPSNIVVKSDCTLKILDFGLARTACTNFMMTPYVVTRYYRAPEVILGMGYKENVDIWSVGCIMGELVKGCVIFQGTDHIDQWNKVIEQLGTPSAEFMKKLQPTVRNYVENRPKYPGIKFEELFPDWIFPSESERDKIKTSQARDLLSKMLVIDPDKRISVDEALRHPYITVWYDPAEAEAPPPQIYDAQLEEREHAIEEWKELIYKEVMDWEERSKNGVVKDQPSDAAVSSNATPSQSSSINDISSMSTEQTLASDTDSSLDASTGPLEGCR
Chain of Mitogen-activated protein kinase 14 (Q16539 whole entry): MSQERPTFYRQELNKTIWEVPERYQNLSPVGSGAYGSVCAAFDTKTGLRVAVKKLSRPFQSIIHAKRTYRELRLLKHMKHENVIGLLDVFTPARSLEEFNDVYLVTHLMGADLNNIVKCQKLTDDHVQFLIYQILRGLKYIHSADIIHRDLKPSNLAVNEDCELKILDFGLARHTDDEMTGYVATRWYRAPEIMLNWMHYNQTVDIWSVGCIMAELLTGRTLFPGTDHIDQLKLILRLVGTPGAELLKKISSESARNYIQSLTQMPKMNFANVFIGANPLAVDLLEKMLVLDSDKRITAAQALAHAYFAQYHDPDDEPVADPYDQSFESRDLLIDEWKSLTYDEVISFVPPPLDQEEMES
Chain of Macrophage colony-stimulating factor 1 receptor (P07333 whole entry): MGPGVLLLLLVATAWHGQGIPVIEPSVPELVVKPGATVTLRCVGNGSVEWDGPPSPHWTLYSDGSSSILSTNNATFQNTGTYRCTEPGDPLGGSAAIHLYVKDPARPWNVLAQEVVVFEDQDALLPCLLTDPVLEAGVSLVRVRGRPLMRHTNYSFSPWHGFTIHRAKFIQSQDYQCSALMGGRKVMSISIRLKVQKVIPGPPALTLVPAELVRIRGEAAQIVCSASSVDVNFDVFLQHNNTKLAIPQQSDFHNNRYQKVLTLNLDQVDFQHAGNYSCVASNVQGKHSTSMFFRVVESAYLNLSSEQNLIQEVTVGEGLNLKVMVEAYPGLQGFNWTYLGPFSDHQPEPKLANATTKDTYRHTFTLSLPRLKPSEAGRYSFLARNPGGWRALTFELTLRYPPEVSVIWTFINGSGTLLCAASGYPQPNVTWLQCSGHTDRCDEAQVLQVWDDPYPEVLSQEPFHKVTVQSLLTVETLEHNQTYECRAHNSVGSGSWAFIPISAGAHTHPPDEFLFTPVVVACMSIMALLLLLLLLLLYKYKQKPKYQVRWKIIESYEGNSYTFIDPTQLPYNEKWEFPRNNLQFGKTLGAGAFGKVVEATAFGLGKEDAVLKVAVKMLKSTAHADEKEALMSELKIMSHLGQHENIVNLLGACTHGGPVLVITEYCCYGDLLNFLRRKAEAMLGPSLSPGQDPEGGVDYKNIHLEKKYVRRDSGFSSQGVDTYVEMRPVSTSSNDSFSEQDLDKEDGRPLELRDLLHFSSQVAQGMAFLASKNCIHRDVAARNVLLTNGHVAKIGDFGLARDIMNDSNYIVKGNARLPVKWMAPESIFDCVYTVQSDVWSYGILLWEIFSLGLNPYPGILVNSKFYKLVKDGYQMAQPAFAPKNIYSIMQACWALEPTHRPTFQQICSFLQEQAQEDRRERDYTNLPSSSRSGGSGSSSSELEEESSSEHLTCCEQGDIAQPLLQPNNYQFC
Chain of Fibroblast growth factor receptor 1 (P11362 whole entry): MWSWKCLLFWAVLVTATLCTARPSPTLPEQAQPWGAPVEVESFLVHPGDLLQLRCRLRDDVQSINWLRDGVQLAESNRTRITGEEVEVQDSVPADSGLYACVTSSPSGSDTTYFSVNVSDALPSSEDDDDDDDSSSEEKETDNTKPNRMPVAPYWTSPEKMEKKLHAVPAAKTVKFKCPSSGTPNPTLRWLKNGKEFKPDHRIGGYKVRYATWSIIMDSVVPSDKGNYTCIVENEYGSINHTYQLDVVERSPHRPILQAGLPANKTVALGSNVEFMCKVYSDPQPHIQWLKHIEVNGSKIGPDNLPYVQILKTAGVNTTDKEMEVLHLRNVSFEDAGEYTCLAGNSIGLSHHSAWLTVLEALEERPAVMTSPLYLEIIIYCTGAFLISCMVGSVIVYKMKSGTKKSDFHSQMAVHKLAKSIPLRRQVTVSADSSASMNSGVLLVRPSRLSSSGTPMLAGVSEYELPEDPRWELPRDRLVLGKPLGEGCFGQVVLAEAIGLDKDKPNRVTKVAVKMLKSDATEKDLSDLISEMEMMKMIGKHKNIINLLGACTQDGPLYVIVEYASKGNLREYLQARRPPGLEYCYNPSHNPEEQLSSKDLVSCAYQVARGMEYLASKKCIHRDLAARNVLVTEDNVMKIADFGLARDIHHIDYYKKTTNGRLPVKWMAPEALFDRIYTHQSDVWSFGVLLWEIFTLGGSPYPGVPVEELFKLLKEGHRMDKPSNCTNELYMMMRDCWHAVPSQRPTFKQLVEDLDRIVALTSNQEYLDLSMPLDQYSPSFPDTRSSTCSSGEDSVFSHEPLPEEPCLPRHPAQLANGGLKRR

N#CCNC(=O)c1ccc(-c2ccnc(Nc3ccc(N4CCOCC4)cc3)n2)cc1 [MOMELOTINIB]
IC50 [1]: > 1000 nM
IC50 [2]: < 1000 nM
IC50 (Ephrin type-B receptor 1): < 1000 nM
IC50 [3]: < 1000 nM
IC50 [4]: > 1000 nM
IC50 (BaF3): 1500 nM
inhibition [5]: < 50%
inhibition [6]: < 50%
IC50 [7]: > 1000 nM
IC50 [8]: < 1000 nM
IC50 [9]: > 1000 nM
IC50 [10]: > 1000 nM
IC50 (Ephrin type-A receptor 2): > 1000 nM
inhibition [11]: < 50%
inhibition [12]: < 50%
inhibition [13]: < 50%
inhibition (Aurora kinase B [14]): < 50%
inhibition [15]: Dose-Dependent Effect
inhibition [16]: < 50%
inhibition [17]: < 50%
IC50 (Activin receptor type-1B): < 1000 nM
IC50 [18]: < 1000 nM
IC50 [19]: > 1000 nM
IC50 [20]: > 1000 nM
inhibition [21]: > 50%
IC50 [22]: > 1000 nM
IC50 [23]: > 1000 nM
IC50 [24]: > 1000 nM
IC50 [25]: < 1000 nM
inhibition [26]: < 50%
IC50 [27]: < 1000 nM
IC50 [28]: > 1000 nM
inhibition [29]: < 50%
IC50 [30]: > 1000 nM
IC50 [31]: > 1000 nM
IC50 [32]: < 1000 nM
inhibition [33]: < 50%
IC50 (Aurora kinase B [34]): < 1000 nM
inhibition [35]: < 50%
inhibition [36]: < 50%
IC50 [37]: > 1000 nM
IC50 [38]: > 1000 nM
IC50 [39]: < 1000 nM
